Data: ChEMBL document CHEMBL1153722, “Design, synthesis, and characterization of peptide-based rab geranylgeranyl transferase inhibitors” (J Med Chem, 2009)
Peptide text beside a SMILES is read from it. * marks the point of attachment. Hydrocinnamoyl = O=C(CCc1ccccc1)*; Palmitoyl = CCCCCCCCCCCCCCCC(=O)*; Undecanoyl = CCCCCCCCCCC(=O)*; Lauroyl = CCCCCCCCCCCC(=O)*; Morpholide = C1CN(*)CCO1; Cbz = O=C(OCc1ccccc1)*; NHOH = ON*

Species: Rattus norvegicus
Assay: Inhibition of rat recombinant Rab geranylgeranyltransferase at 100 uM in presence of canine Rab7 and rat REP1 NBD-FPP based continuous fluorimetric assay
Procedure, shortened: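 Continuous fluorometric assay in 96/384-well format: 3 μM Rab7, 3 μM REP1, 9 μM NBD-FPP and 400 nM RabGGTase, with or without inhibitor. […] IC50 was calculated from three independent measurements.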

Compared with `O=C(CNC(=O)[C@@H]1CCCN1C(=O)c1coc(-c2ccccc2)n1)N[C@@H](Cc1c[nH]cn1)C(=O)Nc1ccc(F)cc1F`, `O=C(CNC(=O)[C@@H]1CCCN1C(=O)c1coc(-c2ccccc2)n1)N[C@@H](Cc1ccc(O)cc1)C(=O)Nc1ccc(F)cc1F` is higher in inhibition: 87% for the first, 89% for the second.

First: CCCCCCCCCCC(=O)N[C@@H](Cc1ccc(O)cc1)C(=O)N[C@@H](Cc1c[nH]cn1)C(=O)N[C@@H](Cc1ccc(O)cc1)C(=O)NOC(C)(C)C
Second: CCCCCCCCCCC(=O)N[C@@H](Cc1c[nH]cn1)C(=O)N[C@@H](Cc1ccccc1)C(=O)N[C@@H](Cc1ccc(O)cc1)C(=O)OC (Undecanoyl-His-Phe-Tyr-OMe)
The inhibition of the first is higher: 79% for the first, 68% for the second.

First: C[C@H](NC(=O)CCc1ccccc1)C(=O)N[C@@H](Cc1ccccc1)C(=O)N[C@@H](CCC(N)=O)C(=O)NNc1ccccc1
Second: COC(=O)[C@H](CO)NC(=O)[C@H](Cc1ccccc1)NC(=O)[C@H](CO)NC(=O)CCc1ccccc1 (Hydrocinnamoyl-Ser-Phe-Ser-OMe)
The inhibition of the first is lower: 5% for the first, 90% for the second.

Going from `CN(CCc1ccccn1)C(=O)[C@H](Cc1ccc(O)cc1)NC(=O)CNC(=O)[C@H](Cc1c[nH]cn1)NC(=O)OCc1ccccc1` to `CN(CCc1ccccn1)C(=O)[C@H](Cc1ccc(O)cc1)NC(=O)CCNC(=O)[C@H](Cc1c[nH]cn1)NC(=O)OCc1ccccc1`, the inhibition falls from 85% to 78%.

First: O=C(N[C@@H](Cc1ccc(O)cc1)C(=O)N[C@@H](Cc1ccc(O)cc1)C(=O)N[C@@H](Cc1ccc(O)cc1)C(=O)O)OCc1ccccc1
Second: O=C(N[C@@H](Cc1ccc(O)cc1)C(=O)N[C@@H](Cc1ccc(O)cc1)C(=O)N[C@@H](Cc1ccc(O)cc1)C(=O)O)c1ccc(F)cc1F
The inhibition of the first is lower: 51% for the first, 106% for the second.

First: CCCCCCCCCCC(=O)NC(Cc1ccc(O)cc1)C(=O)N[C@@H](Cc1c[nH]cn1)C(=O)N[C@@H](Cc1c[nH]cn1)C(=O)NCC(O)CO (some centres undefined)
Second: CCCCCCCCCCC(=O)N[C@@H](Cc1c[nH]cn1)C(=O)N[C@@H](Cc1c[nH]cn1)C(=O)N[C@@H](Cc1ccc(O)cc1)C(=O)OC (Undecanoyl-His-His-Tyr-OMe)
The inhibition of the first is higher: 89% for the first, 64% for the second.

Compared with `O=C(CNC(=O)[C@@H]1CCCN1C(=O)/C=C/c1ccccc1)N[C@@H](Cc1ccccc1)C(=O)NC1CCCCC1`, `CC(C)C[C@H](NC(=O)/C=C/c1ccccc1)C(=O)N[C@@H](Cc1ccccc1)C(=O)N[C@@H](Cc1ccccc1)C(=O)NC1CCCCC1` is lower in inhibition: 61% for the first, -4% for the second.

First: O=C(N[C@@H](Cc1ccc(O)cc1)C(=O)N[C@@H](Cc1ccc(O)cc1)C(=O)N[C@@H](Cc1ccc(O)cc1)C(=O)OCCCl)c1ccc(F)cc1F
Second: NCCOC(=O)[C@H](Cc1ccc(O)cc1)NC(=O)[C@H](Cc1ccc(O)cc1)NC(=O)[C@H](Cc1ccc(O)cc1)NC(=O)c1ccc(F)cc1F
The inhibition of the first is lower: 71% for the first, 97% for the second.

Going from `O=C(CNC(=O)[C@H](Cc1ccc(O)cc1)NC(=O)c1ccc(F)cc1)N[C@@H](Cc1ccc(O)cc1)C(=O)OCCCl` to `O=C(CCc1ccc(F)cc1)N[C@@H](Cc1ccc(O)cc1)C(=O)NCC(=O)N[C@@H](Cc1ccc(O)cc1)C(=O)OCCCl`, the inhibition falls from 55% to 50%.

First: C[C@H](NC(=O)[C@@H](NC(=O)c1ccc(-c2ccccc2)cc1)[C@@H](C)O)C(=O)N[C@@H](CCC(N)=O)C(=O)Nc1nccs1
Second: CC[C@H](C)[C@H](NC(=O)c1ccc(-c2ccccc2)cc1)C(=O)N[C@@H](C(=O)N[C@@H](CCC(N)=O)C(=O)N1CCCCC1)C(C)C
The inhibition of the first is higher: 108% for the first, 100% for the second.

First: NC(=O)[C@H](Cc1ccc(O)cc1)NC(=O)CCNC(=O)[C@H](Cc1c[nH]cn1)NC(=O)OCc1ccccc1
Second: COC(=O)[C@H](Cc1ccc(O)cc1)NC(=O)CNC(=O)[C@H](Cc1c[nH]cn1)NC(=O)OCc1ccccc1 (Cbz-His-Gly-Tyr-OMe)
The inhibition of the first is higher: 89% for the first, 70% for the second.

Compared with `CC(C)C[C@H](NC(=O)/C=C/c1ccccc1)C(=O)N[C@@H](Cc1ccccc1)C(=O)N[C@@H](Cc1ccccc1)C(=O)O`, `O=C(/C=C/c1ccc(F)cc1)N[C@@H](CO)C(=O)N[C@@H](Cc1ccccc1)C(=O)N[C@@H](CO)C(=O)OCCCl` is higher in inhibition: 75% for the first, 84% for the second.

Compared with `O=C(CNC(=O)[C@H](Cc1cn(C(c2ccccc2)(c2ccccc2)c2ccccc2)cn1)NC(=O)c1coc(-c2ccccc2)n1)N[C@@H](Cc1cn(C(c2ccccc2)(c2ccccc2)c2ccccc2)cn1)C(=O)O`, `COC(=O)[C@H](Cc1cn(C(c2ccccc2)(c2ccccc2)c2ccccc2)cn1)NC(=O)[C@H](Cc1ccccc1)NC(=O)CNC(=O)c1csc(-c2cccs2)n1` is lower in inhibition: 95% for the first, 69% for the second.

Going from `C[C@H](NC(=O)c1coc(-c2ccccc2)n1)C(=O)NCC(=O)N[C@@H](Cc1c[nH]cn1)C(=O)Nc1ccc(F)cc1F` to `CC(C)(C)Oc1ccc(C[C@H](NC(=O)c2coc(-c3ccccc3)n2)C(=O)NCC(=O)N[C@@H](Cc2ccccc2)C(=O)O)cc1`, the inhibition rises from 76% to 82%.

First: O=C(/C=C/c1ccc(F)cc1)N[C@@H](CO)C(=O)N[C@@H](Cc1ccccc1)C(=O)N[C@@H](CO)C(=O)N1CCOCC1
Second: O=C(CCc1ccccc1)N[C@@H](CO)C(=O)NCC(=O)N[C@@H](CO)C(=O)N1CCOCC1 (Hydrocinnamoyl-Ser-Gly-Ser-Morpholide)
The inhibition of the first is lower: 75% for the first, 83% for the second.

Compared with `COC(=O)[C@H](CO)NC(=O)CNC(=O)[C@H](CO)NC(=O)/C=C/c1ccc(F)cc1`, `O=C(N[C@@H](CO)C(=O)N[C@@H](Cc1ccccc1)C(=O)N[C@@H](CO)C(=O)Nc1ccccc1)C(Br)C(Br)c1ccc(F)cc1` (some centres undefined) is higher in inhibition: 63% for the first, 81% for the second.

First: CCCCCCCCCCCCCCCC(=O)N[C@@H](Cc1ccc(O)cc1)C(=O)N[C@@H](Cc1ccc(O)cc1)C(=O)N[C@@H](Cc1ccc(O)cc1)C(=O)O (Palmitoyl-Tyr-Tyr-Tyr-OH)
Second: CCCCCCCCCCCOc1ccc(C(=O)N[C@@H](Cc2ccc(O)cc2)C(=O)N[C@@H](Cc2ccc(O)cc2)C(=O)N[C@@H](Cc2ccc(O)cc2)C(=O)OCCN)cc1
The inhibition of the first is higher: 93% for the first, 40% for the second.

First: CCCCCCCCCCCC(=O)N[C@@H](Cc1c[nH]cn1)C(=O)N[C@@H](Cc1ccccc1)C(=O)N[C@@H](Cc1ccc(O)cc1)C(=O)NO (Lauroyl-His-Phe-Tyr-{NHOH})
Second: CCCCCc1ccccc1CCC(=O)N[C@H](Cc1cnc[nH]1)C(=O)N[C@@H](Cc1ccc(O)cc1)C(=O)N[C@@H](Cc1ccccc1)C(=O)O
The inhibition of the first is higher: 89% for the first, 37% for the second.

Compared with `CCCCCCCCCCCOc1ccc(C(=O)N[C@@H](Cc2ccc(O)cc2)C(=O)N[C@@H](Cc2ccc(O)cc2)C(=O)N[C@@H](Cc2ccc(O)cc2)C(=O)Nc2ccccn2)cc1`, `O=C(CCc1ccc(F)cc1)N[C@@H](Cc1ccc(O)cc1)C(=O)NCC(=O)N[C@@H](Cc1ccc(O)cc1)C(=O)Nc1ccccc1` is higher in inhibition: 72% for the first, 99% for the second.

`O=C(CNC(=O)[C@H](Cc1c[nH]cn1)NC(=O)OCc1ccccc1)N[C@@H](Cc1ccc(O)cc1)C(=O)NCC(O)CO` (some centres undefined) and `O=C(CNC(=O)[C@H](Cc1ccc(O)cc1)NC(=O)c1ccc(F)cc1)N[C@@H](Cc1ccc(O)cc1)C(=O)NC1CCCCC1` are the same in inhibition: 74% for the first, 74% for the second.

Compared with `O=C(CCc1ccc(F)cc1)N[C@@H](Cc1ccc(O)cc1)C(=O)NCC(=O)N[C@@H](Cc1ccc(O)cc1)C(=O)Nc1ccc(F)cc1F`, `O=C(CCc1ccccc1)N[C@@H](CO)C(=O)N[C@@H](Cc1ccccc1)C(=O)N[C@@H](CO)C(=O)Nc1ccc(F)cc1F` is higher in inhibition: 89% for the first, 96% for the second.

Going from `Cc1nc(C)c(C(=O)OC[C@H](NC(=O)[C@H](C)NC(=O)[C@H](COC(=O)c2oc(C)nc2C)NC(=O)c2coc(-c3ccccc3)n2)C(=O)O)o1` to `CC(C)[C@H](NC(=O)[C@@H](Cc1ccccc1)NC(=O)c1ccc(-c2ccccc2)cc1)C(=O)N[C@H](C)C(=O)N1CCC[C@H]1C(N)=O`, the inhibition falls from 95% to 71%.
